Source: PubChem BioAssay (several laboratories)
CRFR2-BP antag – CRF-BP/CRF-R2 complex antagonism. inhibition, % at 11.8 µM. AID 588475. HEK293 CRF-R2/CRF-BP, CRF-induced calcium fluorescence. hit rate 0.59% among 350,000;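 active means inhibition of the ligand-induced calcium signal above about 50% at the single tested concentration, limit read from the data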
PKA-R1A activ – activates the PKA-R1A holoenzyme complex; P00514+P68181; PKA-R1A dissociation, Cy5-IP20 fluorescence polarization; scaled: DMSO 0%, 113 µM cGMP 100%; activation, % at 11.4 µM; hit rate 0.083% among 340,000;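 active means percent activation above the mean of all tested compounds plus 3 SD, cut at about 19% in these data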;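 further: higher means more PKAc released from R1A so a rise in polarization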
SIRT5 inh – inhibitors of human sirtuin-5 desuccinylase. Q9NXA8. Purified SirT5, succinyl-peptide AMC, trypsin-coupled fluorescence. inhibition, % at 15 µM. hit rate 1.1% among 330,000; in the data active means inhibition above about 15%
Target sequence (Q9NXA8 whole entry, looked up): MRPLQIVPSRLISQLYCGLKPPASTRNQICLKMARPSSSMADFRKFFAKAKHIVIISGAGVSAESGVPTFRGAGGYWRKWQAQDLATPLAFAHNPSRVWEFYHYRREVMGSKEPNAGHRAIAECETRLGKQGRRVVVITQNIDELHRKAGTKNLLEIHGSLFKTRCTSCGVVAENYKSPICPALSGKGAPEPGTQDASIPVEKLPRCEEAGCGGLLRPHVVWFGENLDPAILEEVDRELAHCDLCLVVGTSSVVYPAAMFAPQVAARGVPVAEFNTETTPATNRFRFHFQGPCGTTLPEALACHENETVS
S100A4 MyoIIA – S100A4-myosin IIA interaction inhibition | S100A4/TAMRA-MyoIIA peptide fluorescence polarization | inhibition, % at 10.7 µM | P26447 | hit rate 0.14% among 360,000 | AID 652163;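 active means mean inhibition of at least 70% across replicates, with every replicate also reaching that level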
Target sequence (P26447 whole entry, looked up): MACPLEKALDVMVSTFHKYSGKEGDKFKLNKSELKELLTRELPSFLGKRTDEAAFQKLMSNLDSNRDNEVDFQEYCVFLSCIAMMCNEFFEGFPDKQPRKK
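Material: S100A4 monomer protein / Buffer or medium: 50 mM HEPES pH 7.2, 10 mM CaCl2, 100 mM KCl / Times: 5 min incubation before reading / Benchmarks: neutral control DMSO, positive control TFP / Reagent: labelled myosin peptide probe, 5 nM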
PKA-R2B act – activates the human PKA-R2B holoenzyme complex; P22694+P31323; hit rate 0.079% among 340,000; PKA-R2B holoenzyme dissociation, Cy5-IP20 fluorescence polarization; R2B truncated from residue 108, S112A mutant; 0% DMSO only, 100% 113 µM cGMP; AID 504700; activation, % at 11.4 µM;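 active means activation above a cutoff set at the mean over all compounds plus 3 SD, cut at about 18% in these data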;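 further: higher means more holoenzyme dissociation and a rise in polarization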
Hits are given with their value; 0 = inactive; - = not tested or not shown; ! = not confirmed by another sample. This is a sample that favours compounds with a hit; in the whole collection about 1.5% have one here.

SMILES | CRFR2-BP antag | PKA-R1A activ | SIRT5 inh | S100A4 MyoIIA | PKA-R2B act
Cc1ccc(S(=O)(=O)N(C)C[C@H]2Oc3ccc(NC(=O)Cc4ccccc4)cc3CC(=O)N([C@H](C)CO)C[C@@H]2C)cc1 | - | - | 0 | 0 | -
O=C(C[C@H]1CC[C@@H](NC(=O)Nc2cc(F)ccc2F)[C@@H](CO)O1)Nc1ccccc1 | - | - | 0 | 0 | -
CCCN(C(=O)CSc1n[nH]c(-c2ccc(OC)cc2)n1)c1c(N)n(Cc2ccccc2)c(=O)[nH]c1=O | 59 | 0 | 0 | 0 | 0
C[C@@H]1CN([C@@H](C)CO)C(=O)c2cc(NS(=O)(=O)c3cccs3)ccc2O[C@@H]1CN(C)Cc1ccc(Cl)c(Cl)c1 | - | - | 17.6 | 0 | -
CCOC(=O)N1CCN(C(=O)CSc2nnc(CNC(=O)c3ccccc3F)o2)CC1 | 56.9 | 0 | - | - | 0
C=CCO/N=C/C1C(=O)CC(C)(C)CC1=O | 0 | 0 | 0 | 0 | 0
COc1ccccc1-c1ccc([C@@H]2[C@@H](CO)N3CCCCN(S(=O)(=O)c4cn(C)cn4)C[C@@H]23)cc1 | - | - | 0 | 0 | -
O=C(C[C@@H]1CC[C@H]2[C@@H](COC[C@H](O)CN2Cc2cc(F)cc(F)c2)O1)NCc1cccc(F)c1 | - | - | 0 | 0 | -
O=C(COC(=O)c1ccccc1)Nc1ncc([N+](=O)[O-])s1 | 0 | 0 | 21 | 0 | 0
CCOC(=O)c1ccc(NC(=O)O[C@H]2[C@H](OC(=O)Nc3ccccc3)[C@@H](OC(=O)Nc3ccccc3)[C@@H](OC)O[C@@H]2CO)cc1 | - | - | 20 | 0 | -
COc1ccc2c3c([nH]c2c1)[C@H](CO)N(Cc1ccccc1)CC31CCN(S(C)(=O)=O)CC1 | - | - | - | 0 | -
CC1(C)Cc2c(sc3[nH]c(=O)n(CC(=O)NCC4CCCO4)c(=O)c23)CO1 (stereo not drawn) | 83.6 | 0 | 0 | 0 | 0
CN(CCOc1ccc(Cl)cc1)C(=O)C1CCN(C(=O)c2ccc(Cl)cc2)CC1 | 120 | 0 | 0 | 0 | 0
Cc1cc(C)nc(SCC(=O)OCC(=O)Nc2nc3ccccc3s2)n1 | 0 | 0 | - | - | 0
Cc1ccccc1CNC(=O)c1ccccc1N | 55 | 0 | - | - | 0
C[C@@H]1CN([C@H](C)CO)C(=O)Cc2cc(NC(=O)Nc3cccc4ccccc34)ccc2O[C@H]1CN(C)S(=O)(=O)c1ccc(Cl)cc1 | - | - | 0 | 0 | -
CCC(=O)N1C[C@H](C)[C@H](OC)CN(C)C(=O)c2cc(NC(=O)NC3CCCC3)ccc2OC[C@@H]1C | - | - | 0 | 0 | -
N#Cc1cccc(-c2ccc3c(c2)[C@H]2[C@H](CCN2S(=O)(=O)c2ccccc2F)[C@H](CO)N3)c1 | - | - | 0 | 0 | -
O=C(c1cccc([N+](=O)[O-])c1)c1ccc2c(c1)OCCOCCOCCO2 | 58 | - | 0 | 0 | -
C[C@@H]1CCCCO[C@H](CN(C)Cc2ccc(Cl)c(Cl)c2)[C@@H](C)CN([C@H](C)CO)C(=O)c2cc(NS(=O)(=O)c3cccs3)ccc2O1 | - | - | 0 | 0 | -
Cc1ccccc1N(CC(=O)N1CCN(Cc2ccccc2)CC1)S(C)(=O)=O | 70 | 0 | - | 0 | 0
COCC#Cc1cnc2c(c1)C(=O)N([C@@H](C)CO)C[C@H](C)[C@H](CN(C)Cc1ccc3c(c1)OCO3)O2 | - | - | 0 | 0 | -
Cc1ccc2nc(NC3=NC(CC(=O)O)C(=O)N3)nc(C)c2c1 (stereo not drawn) | - | - | 44 | 0 | -
Cc1cc(C)c(NC(=O)/C(=C/c2ccccc2)c2ccccc2)c(C)c1 | 67 | 0 | 0 | 0 | 0
CCCCC1=CC2=C(c3ccco3)C(=O)C(C)(OC(=O)c3ccc(OC)cc3)C(=O)C2=CN1CCCOC(C)C (stereo not drawn) | 0 | 0 | 34 | 0 | 0
SMILES | CRFR2-BP antag | PKA-R1A activ | SIRT5 inh | S100A4 MyoIIA | PKA-R2B act
CC(CN1CCCC1)OC(=O)c1ccccc1Cl (stereo not drawn) | 0 | 0 | 18 | 0 | 0
CC1=NN(c2ccc(C(=O)O)c(N)c2)C(=O)C1 | 0 | 0 | 23 | 0 | 0
CCOC(=O)C(C)(C)N(Cc1ccc(C)cc1)S(=O)(=O)c1ccc(Cl)c([N+](=O)[O-])c1 | 67 | 0 | 0 | 0 | 0
Cn1cnc(CCNC(=O)C[C@@H]2CC[C@H]3[C@@H](COC[C@H](O)CN3C(=O)C3CCCC3)O2)c1 | - | - | 0 | 0 | -
C=C(C)CN(CC)C(=O)c1ccc(OC2CCN(S(=O)(=O)N(C)C)CC2)cc1 | 0 | 0 | 17 | 0 | 0
C[C@H](CO)N1C[C@H](C)[C@@H](CN(C)S(=O)(=O)c2ccccc2)Oc2cc(-c3cccc(F)c3)ccc2S1(=O)=O | - | - | 0 | 0 | -
NC(=O)c1ncc(C(F)(F)F)cc1Cl | 0 | 0 | 0 | 0 | 0
C[C@H]1CN([C@@H](C)CO)S(=O)(=O)c2ccc(-c3cccnc3)cc2O[C@@H]1CN(C)C(=O)C1CCC1 | - | - | 0 | 0 | -
CC(C)Cc1ccc(CN2CCCC(NC(=O)CCN3CCCCC3=O)C2)cc1 (stereo not drawn) | 0 | 0 | 0 | 0 | 0
COc1ccc(C#Cc2c(-c3ccccc3)n(C)c3ccccc23)cc1 | 0 | 0 | 0 | 0 | 0
C[C@H](CO)N1C[C@H](C)[C@H](CN(C)C(=O)c2ccccc2F)Oc2ncc(Br)cc2C1=O | 0 | 0 | 26! | 0 | 0
O=C(c1cccc([N+](=O)[O-])c1)c1cc2ccccc2o1 | 0 | 0 | 32 | 0 | 0
C[C@@H]1CN([C@@H](C)CO)C(=O)c2cc(NC(=O)Nc3ccc(C(F)(F)F)cc3)ccc2O[C@@H]1CN(C)S(=O)(=O)c1ccc(Cl)cc1 | - | - | 0 | 0 | -
COc1ccc(OC)c(S(=O)(=O)NCCc2ccccc2)c1 | 0 | 0 | 15 | 0 | 0
CN1C(=O)c2cc(NC(=O)c3cccs3)ccc2OC[C@H]2O[C@H](CC(=O)N3CCOCC3)CC[C@@H]21 | - | - | 17 | 0 | -
C/C(=N\Nc1cccc([N+](=O)[O-])c1)c1cc2ccccc2o1 | 0 | 0 | 0 | 0 | 0
O=Nc1c(O)ccc2cc(S(=O)(=O)O)ccc12 | 0 | 0 | - | - | 0
CO[C@H]1CN(C)C(=O)c2cc(NC(C)=O)ccc2OC[C@H](C)N(Cc2ccccc2C(=O)O)C[C@@H]1C | - | - | 0 | 0 | -
C[C@H](CO)N1C[C@H](C)[C@@H](CN(C)CC2CC2)OCCCC[C@H](C)Oc2ccc(NC(=O)CCC(F)(F)F)cc2C1=O | - | - | 0 | 0 | -
COc1ccc(S(=O)(=O)Nc2ccc3c(c2)C(=O)N([C@@H](C)CO)C[C@@H](C)[C@H](CN(C)S(=O)(=O)c2ccc(Cl)cc2)OCCCC[C@@H](C)O3)cc1 | - | - | 16 | 0 | -
Cc1ccc(N(Cc2ccc([N+](=O)[O-])cc2)C(=O)c2ccco2)cc1 | 61.6 | 0 | - | - | 0
COc1ccc(/C=N/NS(=O)(=O)c2ccc(C)cc2)cc1OC(=O)c1ccccc1 | 0 | 0 | - | - | 0
COc1ccc(NC(=O)c2cc(-c3ccccc3OC)on2)cc1 | 54 | 0 | - | - | 0
